Data: ChEMBL document CHEMBL1125789, “Synthesis and selective class III antiarrhythmic activity of novel N-heteroaralkyl-substituted 1-(aryloxy)-2-propanolamine and related propylamine derivatives” (J Med Chem, 1991)

Columns and labels:
Canis familiaris [1] = species on record: Canis familiaris; test: Repolarization to reach -60mV, in canine Purkinje Fibers at a concentration of 0.01 uM at 300 ms (simulating tachycardia); assay type: functional, Canis lupus familiaris, Purkinje fiber
How it was run: (§1)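 Isolated canine Purkinje fiber bundles were driven by square-wave pulses 2.0 ms long at 2× threshold and equilibrated ≥1 h to steady state. Each concentration was superfused 45–60 min before recording, and action potentials were sampled at 4–6 sites per fiber in control and after drug, giving Vmax and APD to −60 mV.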

Canis familiaris [2] = species on record: Canis familiaris; test: Repolarization to reach -60mV, in canine Purkinje Fibers at a concentration of 0.03 uM at 300 ms (simulating tachycardia); assay type: functional, Canis lupus familiaris, Purkinje fiber; how it was run: as §1
Canis familiaris [3] = species on record: Canis familiaris; test: Repolarization to reach -60mV, in canine Purkinje Fibers at a concentration of 0.10 uM at 300 ms (simulating tachycardia); assay type: functional, Canis lupus familiaris, Purkinje fiber; how it was run: as §1
Canis familiaris [4] = species on record: Canis familiaris; test: repolarization to reach -60mV, in canine Purkinje Fibers at a concentration of 0.01 uM at 1000 ms (simulating normal heart rate); assay type: functional, Canis lupus familiaris, Purkinje fiber
How it was run: (§2)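 Purkinje fiber bundles were stimulated with square-wave current pulses of 2.0 ms at twice threshold and equilibrated for at least 1 h, or until action potential parameters were steady. Each concentration was superfused for 45-60 min to reach steady state. Action potentials were recorded at four to six sites per fiber, under control and after drug.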

Canis familiaris [5] = species on record: Canis familiaris; test: repolarization to reach -60mV, in canine Purkinje Fibers at a concentration of 0.03 uM at 1000 ms (simulating normal heart rate); assay type: functional, Canis lupus familiaris, Purkinje fiber; how it was run: as §2
Canis familiaris [6] = species on record: Canis familiaris; test: repolarization to reach -60mV, in canine Purkinje Fibers at a concentration of 0.10 uM at 1000 ms (simulating normal heart rate); assay type: functional, Canis lupus familiaris, Purkinje fiber; how it was run: as §2
Canis familiaris [7] = test: Atrial effective refractory period by the compound in open chest anesthetized dog, after iv administration at a dose of 0.05 mg/kg.; assay type: functional, Canis lupus familiaris, Cardiac atrium
How it was run: (§3)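 Open-chest mongrel dogs under sodium pentobarbital anesthesia (30 mg/kg iv plus 5 mg/kg per h), paced at basic cycle length 300 ms. Atrial effective refractory period was determined by electrical stimulation before and after iv or intraduodenal compound and reported as change from control.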

Canis familiaris [8] = test: Atrial effective refractory period by the compound in open chest anesthetized dog, after iv administration at a dose of 0.25 mg/kg.; assay type: functional, Canis lupus familiaris, Cardiac atrium; how it was run: as §3
Canis familiaris [9] = test: Heart beat by the compound in open chest anesthetized dog, after iv administration at a dose of 0.05 mg/kg.; assay type: functional, Canis lupus familiaris
How it was run: (§4)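 Hemodynamics (heart rate, mean arterial pressure) recorded in pentobarbital-anesthetized (30 mg/kg iv, 5 mg/kg per h maintenance) open-chest mongrel dogs during the refractoriness study at BCL 300 ms. Readings were taken before and after iv or intraduodenal compound and expressed as change from control.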

Canis familiaris [10] = test: Heart beat by the compound in open chest anesthetized dog, after iv administration at a dose of 0.25 mg/kg.; assay type: functional, Canis lupus familiaris; how it was run: as §4
Canis familiaris [11] = test: Atrial conduction time by the compound in open chest anesthetized dog, after iv administration at a dose of 0.05 mg/kg.; assay type: functional, Canis lupus familiaris, Cardiac atrium
How it was run: (§5)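 Mongrel dogs anesthetized with sodium pentobarbital (30 mg/kg iv, then 5 mg/kg per h), chest opened, paced at BCL 300 ms. Atrial conduction time was taken as the interval between electrograms recorded at the proximal and distal sites of the atrial recording electrode array, before and after iv or intraduodenal dosing. Values are changes from control.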

Canis familiaris [12] = test: Atrial conduction time by the compound in open chest anesthetized dog, after iv administration at a dose of 0.25 mg/kg.; assay type: functional, Canis lupus familiaris, Cardiac atrium; how it was run: as §5
Canis familiaris [13] = test: Mean arterial pressure by the compound in open chest anesthetized dog, after iv administration at a dose of 0.05 mg/kg.; assay type: functional, Canis lupus familiaris, Artery; how it was run: as §4
Canis familiaris [14] = test: Mean arterial pressure by the compound in open chest anesthetized dog, after iv administration at a dose of 0.25 mg/kg.; assay type: functional, Canis lupus familiaris, Artery; how it was run: as §4
Canis familiaris [15] = species on record: Canis familiaris; test: Maximum rate of rise of the upstroke of transmembrane potential, in canine Purkinje Fibers at a concentration of 0.01 uM at 1000 ms (simulating normal heart rate); assay type: functional; conditions: Canis lupus familiaris, Purkinje fiber; how it was run: as §1
Canis familiaris [16] = species on record: Canis familiaris; test: Maximum rate of rise of the upstroke of transmembrane potential, in canine Purkinje Fibers at a concentration of 0.01 uM at 300 ms (simulating tachycardia); assay type: functional; conditions: Canis lupus familiaris, Purkinje fiber; how it was run: as §1
Canis familiaris [17] = species on record: Canis familiaris; test: Maximum rate of rise of the upstroke of transmembrane potential, in canine Purkinje Fibers at a concentration of 0.03 uM at 1000 ms (simulating normal heart rate); assay type: functional; conditions: Canis lupus familiaris, Purkinje fiber; how it was run: as §1
Canis familiaris [18] = species on record: Canis familiaris; test: Maximum rate of rise of the upstroke of transmembrane potential, in canine Purkinje Fibers at a concentration of 0.03 uM at 300 ms (simulating tachycardia); assay type: functional; conditions: Canis lupus familiaris, Purkinje fiber; how it was run: as §1
Canis familiaris [19] = species on record: Canis familiaris; test: Maximum rate of rise of the upstroke of transmembrane potential, in canine Purkinje Fibers at a concentration of 0.10 uM at 1000 ms (simulating normal heart rate); assay type: functional; conditions: Canis lupus familiaris, Purkinje fiber; how it was run: as §1
Canis familiaris [20] = species on record: Canis familiaris; test: Maximum rate of rise of the upstroke of transmembrane potential, in canine Purkinje Fibers at a concentration of 0.10 uM at 300 ms (simulating tachycardia); assay type: functional; conditions: Canis lupus familiaris, Purkinje fiber; how it was run: as §1
Canis familiaris [21] = test: Ventricular effective refractory period by the compound in open chest anesthetized dog, after iv administration at a dose of 0.05 mg/kg.; assay type: functional, Canis lupus familiaris, Heart
Canis familiaris [22] = test: Ventricular effective refractory period by the compound in open chest anesthetized dog, after iv administration at a dose of 0.25 mg/kg.; assay type: functional, Canis lupus familiaris, Heart
Canis familiaris [23] = test: Ventricular conduction time by the compound in open chest anesthetized dog, after iv administration at a dose of 0.05 mg/kg.; assay type: functional, Canis lupus familiaris, Heart
How it was run: (§6)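 Mongrel dogs were anesthetized with sodium pentobarbital (30 mg/kg iv, then 5 mg/kg per h), the chest opened, and the heart paced at BCL 300 ms. Compound was given iv or intraduodenally. Ventricular conduction time was taken as the interval between electrograms at the proximal and distal sites of the recording electrode array. 2-5 dogs per dose.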

Canis familiaris [24] = test: Ventricular conduction time by the compound in open chest anesthetized dog, after iv administration at a dose of 0.25 mg/kg.; assay type: functional, Canis lupus familiaris, Heart; how it was run: as §6

CN(CCCOc1ccc(NS(C)(=O)=O)cc1)Cc1ccc2cc(NS(C)(=O)=O)ccc2n1
APD (Canis familiaris [1]): 15% | APD (Canis familiaris [2]): 17% | APD (Canis familiaris [3]): 22% | APD (Canis familiaris [4]): 36% | APD (Canis familiaris [5]): 56% | APD (Canis familiaris [6]): 73% | AERP (Canis familiaris [7]): 53 | AERP (Canis familiaris [8]): 70 | HR (Canis familiaris [9]): -16 | HR (Canis familiaris [10]): -26 | ACT (Canis familiaris [11]): -5 | ACT (Canis familiaris [12]): -4 | MBP (Canis familiaris [13]): 4 | MBP (Canis familiaris [14]): 4 | Vmax (Canis familiaris [15]): -1 | Vmax (Canis familiaris [16]): -1 | Vmax (Canis familiaris [17]): -8 | Vmax (Canis familiaris [18]): -9 | Vmax (Canis familiaris [19]): -12 | Vmax (Canis familiaris [20]): -14 | VERP (Canis familiaris [21]): 26 | VERP (Canis familiaris [22]): 36 | VCT (Canis familiaris [23]): -1 | VCT (Canis familiaris [24]): -3
